What was measured:
[1] = test system: Candida albicans; test: Fungicidal activity against Candida albicans MTCC 4748 after 24 hrs by serial dilution method; type: functional; conditions: MTCC 4748, 24 h
[2] = test system: [Candida] aaseri; test: Antimicrobial activity against Candida aaseri MTCC 1962 assessed as growth inhibition after 24 hrs by agar well diffusion method; type: functional; conditions: Yamadazyma aaseri, MTCC 1962, 24 h
[3] = test system: Staphylococcus aureus; test: Antibiofilm activity against Staphylococcus aureus MTCC 96 after 24 hrs by crystal violet staining based assay; type: functional, organism-based; conditions: MTCC 96, 24 h
Summary of the method: (§1)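 Biofilm inhibition tested for amine esters and esterquats. IC50 values (µg/mL) are the mean of three determinations, with ciprofloxacin as reference.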

[4] = test system: Candida albicans; test: Antimicrobial activity against Candida albicans MTCC 854 assessed as growth inhibition after 24 hrs by agar well diffusion method; type: functional; conditions: MTCC 854, 24 h
[5] = test system: [Candida] aaseri; test: Fungicidal activity against Candida aaseri MTCC 1962 after 24 hrs by serial dilution method; type: functional; conditions: Yamadazyma aaseri, MTCC 1962, 24 h
[6] = test system: Pichia sporocuriosa; test: Fungicidal activity against Issatchenkia hanoiensis MTCC 4755 after 24 hrs by serial dilution method; type: functional; conditions: MTCC 4755, 24 h
[7] = test system: Candida albicans; test: Antimicrobial activity against Candida albicans MTCC 227 assessed as growth inhibition after 24 hrs by agar well diffusion method; type: functional; conditions: MTCC 227, 24 h
[8] = test system: Candida albicans; test: Fungicidal activity against Candida albicans MTCC 854 after 24 hrs by serial dilution method; type: functional; conditions: MTCC 854, 24 h
[9] = test system: Pseudomonas aeruginosa; test: Antimicrobial activity against Pseudomonas aeruginosa MTCC 2453 assessed as growth inhibition after 24 hrs by agar well diffusion method; type: functional; conditions: MTCC 2453, 24 h
[10] = test system: Candida albicans; test: Fungicidal activity against Candida albicans MTCC 227 after 24 hrs by serial dilution method; type: functional; conditions: MTCC 227, 24 h
[11] = test system: Pichia sporocuriosa; test: Antimicrobial activity against Issatchenkia hanoiensis MTCC 4755 assessed as growth inhibition after 24 hrs by agar well diffusion method; type: functional; conditions: MTCC 4755, 24 h
[12] = test system: Candida albicans; test: Fungicidal activity against Candida albicans MTCC 183 after 24 hrs by serial dilution method; type: functional; conditions: MTCC 183, 24 h
[13] = test system: Pichia kudriavzevii; test: Antimicrobial activity against Candida krusei MTCC 3020 assessed as growth inhibition after 24 hrs by agar well diffusion method; type: functional; conditions: MTCC 3020, 24 h
[14] = test system: Candida albicans; test: Antimicrobial activity against Candida albicans MTCC 1637 assessed as growth inhibition after 24 hrs by agar well diffusion method; type: functional; conditions: MTCC 1637, 24 h
[15] = test system: Candida albicans; test: Fungicidal activity against Candida albicans MTCC 7315 after 24 hrs by serial dilution method; type: functional; conditions: MTCC 7315, 24 h
[16] = test system: Escherichia coli; test: Bactericidal activity against Escherichia coli MTCC 739 after 24 hrs by serial dilution method; type: functional; conditions: MTCC 739, 24 h
[17] = test system: Micrococcus luteus; test: Antimicrobial activity against Micrococcus luteus MTCC 2470 assessed as growth inhibition after 24 hrs by agar well diffusion method; type: functional; conditions: MTCC 2470, 24 h
[18] = test system: Bacillus subtilis; test: Antimicrobial activity against Bacillus subtilis MTCC 121 assessed as growth inhibition after 24 hrs by agar well diffusion method; type: functional; conditions: MTCC 121, 24 h
[19] = test system: Raoultella planticola; test: Bactericidal activity against Klebsiella planticola MTCC 530 after 24 hrs by serial dilution method; type: functional; conditions: MTCC 530, 24 h
[20] = test system: Candida albicans; test: Antimicrobial activity against Candida albicans MTCC 3017 assessed as growth inhibition after 24 hrs by agar well diffusion method; type: functional; conditions: MTCC 3017, 24 h
[21] = test system: Micrococcus luteus; test: Bactericidal activity against Micrococcus luteus MTCC 2470 after 24 hrs by serial dilution method; type: functional; conditions: MTCC 2470, 24 h
[22] = test system: Staphylococcus aureus; test: Bactericidal activity against Staphylococcus aureus MTCC 96 after 24 hrs by serial dilution method; type: functional; conditions: MTCC 96, 24 h
[23] = test system: Candida albicans; test: Fungicidal activity against Candida albicans MTCC 1637 after 24 hrs by serial dilution method; type: functional; conditions: MTCC 1637, 24 h
[24] = test system: Candida parapsilosis; test: Fungicidal activity against Candida parapsilosis MTCC 1744 after 24 hrs by serial dilution method; type: functional; conditions: Lodderomyces parapsilosis, MTCC 1744, 24 h
[25] = test system: Candida albicans; test: Antimicrobial activity against Candida albicans MTCC 4748 assessed as growth inhibition after 24 hrs by agar well diffusion method; type: functional; conditions: MTCC 4748, 24 h
[26] = test system: Candida albicans; test: Fungicidal activity against Candida albicans MTCC 3958 after 24 hrs by serial dilution method; type: functional; conditions: MTCC 3958, 24 h
[27] = test system: Candida albicans; test: Antimicrobial activity against Candida albicans MTCC 183 assessed as growth inhibition after 24 hrs by agar well diffusion method; type: functional; conditions: MTCC 183, 24 h
[28] = test system: Candida albicans; test: Antimicrobial activity against Candida albicans MTCC 3018 assessed as growth inhibition after 24 hrs by agar well diffusion method; type: functional; conditions: MTCC 3018, 24 h
[29] = test system: Micrococcus luteus; test: Antibiofilm activity against Micrococcus luteus MTCC 2470 after 24 hrs by crystal violet staining based assay; type: functional, organism-based; conditions: MTCC 2470, 24 h; summary of the method: as §1
[30] = test system: Candida albicans; test: Fungicidal activity against Candida albicans MTCC 3017 after 24 hrs by serial dilution method; type: functional; conditions: MTCC 3017, 24 h
[31] = test system: Staphylococcus aureus; test: Antimicrobial activity against Staphylococcus aureus MTCC 96 assessed as growth inhibition after 24 hrs by agar well diffusion method; type: functional; conditions: MTCC 96, 24 h
[32] = test system: Bacillus subtilis; test: Bactericidal activity against Bacillus subtilis MTCC 121 after 24 hrs by serial dilution method; type: functional; conditions: MTCC 121, 24 h
[33] = test system: Staphylococcus aureus; test: Bactericidal activity against Staphylococcus aureus MLS16 MTCC 2940 after 24 hrs by serial dilution method; type: functional; conditions: MLS16 MTCC 2940, 24 h
[34] = test system: Staphylococcus aureus; test: Antibiofilm activity against Staphylococcus aureus MLS16 MTCC 2940 after 24 hrs by crystal violet staining based assay; type: functional, organism-based; conditions: MLS16 MTCC 2940, 24 h; summary of the method: as §1
[35] = test system: Candida albicans; test: Antimicrobial activity against Candida albicans MTCC 7315 assessed as growth inhibition after 24 hrs by agar well diffusion method; type: functional; conditions: MTCC 7315, 24 h
[36] = test system: Nakaseomyces glabratus; test: Antimicrobial activity against Candida glabrata MTCC 3019 assessed as growth inhibition after 24 hrs by agar well diffusion method; type: functional; conditions: MTCC 3019, 24 h
[37] = test system: Bacillus subtilis; test: Antibiofilm activity against Bacillus subtilis MTCC 121 after 24 hrs by crystal violet staining based assay; type: functional, organism-based; conditions: MTCC 121, 24 h; summary of the method: as §1
[38] = test system: Staphylococcus aureus; test: Antimicrobial activity against Staphylococcus aureus MLS16 MTCC 2940 assessed as growth inhibition after 24 hrs by agar well diffusion method; type: functional; conditions: MLS16 MTCC 2940, 24 h
[39] = test system: Raoultella planticola; test: Antimicrobial activity against Klebsiella planticola MTCC 530 assessed as growth inhibition after 24 hrs by agar well diffusion method; type: functional; conditions: MTCC 530, 24 h
[40] = test system: Candida parapsilosis; test: Antimicrobial activity against Candida parapsilosis MTCC 1744 assessed as growth inhibition after 24 hrs by agar well diffusion method; type: functional; conditions: Lodderomyces parapsilosis, MTCC 1744, 24 h
[41] = test system: Escherichia coli; test: Antimicrobial activity against Escherichia coli MTCC 739 assessed as growth inhibition after 24 hrs by agar well diffusion method; type: functional; conditions: MTCC 739, 24 h
[42] = test system: Pichia kudriavzevii; test: Fungicidal activity against Candida krusei MTCC 3020 after 24 hrs by serial dilution method; type: functional; conditions: MTCC 3020, 24 h
[43] = test system: Candida albicans; test: Fungicidal activity against Candida albicans MTCC 3018 after 24 hrs by serial dilution method; type: functional; conditions: MTCC 3018, 24 h
[44] = test system: Nakaseomyces glabratus; test: Fungicidal activity against Candida glabrata MTCC 3019 after 24 hrs by serial dilution method; type: functional; conditions: MTCC 3019, 24 h
[45] = test system: Candida albicans; test: Antimicrobial activity against Candida albicans MTCC 3958 assessed as growth inhibition after 24 hrs by agar well diffusion method; type: functional; conditions: MTCC 3958, 24 h

## CCCCCCCC[N+](C)(CCCCCCCC)CCCCCCCCCCC(=O)OC.[Cl-]
[1]
  MFC: 31.2 µg/mL
[2]
  MIC: 15.6 µg/mL
[3]
  IC50: 3.2 µg/mL
[4]
  MIC: 15.6 µg/mL
[5]
  MFC: 31.2 µg/mL
[6]
  MFC: 31.2 µg/mL
[7]
  MIC: 15.6 µg/mL
[8]
  MFC: 31.2 µg/mL
[9]
  MIC: > 125 µg/mL
[10]
  MFC: 31.2 µg/mL
[11]
  MIC: 31.2 µg/mL
[12]
  MFC: 31.2 µg/mL
[13]
  MIC: 31.2 µg/mL
[14]
  MIC: 31.2 µg/mL
[15]
  MFC: 15.6 µg/mL
[16]
  MBC: > 125 µg/mL
[17]
  MIC: 3.9 µg/mL
[18]
  MIC: 7.8 µg/mL
[19]
  MBC: > 125 µg/mL
[20]
  MIC: 15.6 µg/mL
[21]
  MBC: 7.8 µg/mL
[22]
  MBC: 15.6 µg/mL
[23]
  MFC: 62.5 µg/mL
[24]
  MFC: 31.2 µg/mL
[25]
  MIC: 15.6 µg/mL
[26]
  MFC: 31.2 µg/mL
[27]
  MIC: 31.2 µg/mL
[28]
  MIC: 31.2 µg/mL
[29]
  IC50: 2 µg/mL
[30]
  MFC: 31.2 µg/mL
[31]
  MIC: 3.9 µg/mL
[32]
  MBC: 15.6 µg/mL
[33]
  MBC: 15.6 µg/mL
[34]
  IC50: 4.8 µg/mL
[35]
  MIC: 15.6 µg/mL
[36]
  MIC: 31.2 µg/mL
[37]
  IC50: 4.6 µg/mL
[38]
  MIC: 7.8 µg/mL
[39]
  MIC: 31.2 µg/mL
[40]
  MIC: 62.5 µg/mL
[41]
  MIC: > 125 µg/mL
[42]
  MFC: 31.2 µg/mL
[43]
  MFC: 31.2 µg/mL
[44]
  MFC: 31.2 µg/mL
[45]
  MIC: 31.2 µg/mL

## COC(=O)CCCCCCCCCC[N+](C)(C1CCCCC1)C1CCCCC1.[Cl-]
[1]
  MFC: 31.2 µg/mL
[2]
  MIC: 15.6 µg/mL
[3]
  IC50: 2.5 µg/mL
[4]
  MIC: 31.2 µg/mL
[5]
  MFC: 31.2 µg/mL
[6]
  MFC: 31.2 µg/mL
[7]
  MIC: 15.6 µg/mL
[8]
  MFC: 31.2 µg/mL
[9]
  MIC: > 125 µg/mL
[10]
  MFC: 31.2 µg/mL
[11]
  MIC: 15.6 µg/mL
[12]
  MFC: 62.5 µg/mL
[13]
  MIC: 31.2 µg/mL
[14]
  MIC: 31.2 µg/mL
[15]
  MFC: 31.2 µg/mL
[16]
  MBC: > 125 µg/mL
[17]
  MIC: 7.8 µg/mL
[18]
  MIC: 7.8 µg/mL
[19]
  MBC: > 125 µg/mL
[20]
  MIC: 15.6 µg/mL
[21]
  MBC: 7.8 µg/mL
[22]
  MBC: 7.8 µg/mL
[23]
  MFC: 31.2 µg/mL
[24]
  MFC: 62.5 µg/mL
[25]
  MIC: 15.6 µg/mL
[26]
  MFC: 31.2 µg/mL
[27]
  MIC: 15.6 µg/mL
[28]
  MIC: 15.6 µg/mL
[29]
  IC50: 2.5 µg/mL
[30]
  MFC: 31.2 µg/mL
[31]
  MIC: 3.9 µg/mL
[32]
  MBC: 15.6 µg/mL
[33]
  MBC: 7.8 µg/mL
[34]
  IC50: 3.6 µg/mL
[35]
  MIC: 15.6 µg/mL
[36]
  MIC: 31.2 µg/mL
[37]
  IC50: 4.4 µg/mL
[38]
  MIC: 3.9 µg/mL
[39]
  MIC: > 125 µg/mL
[40]
  MIC: 15.6 µg/mL
[41]
  MIC: > 125 µg/mL
[42]
  MFC: 62.5 µg/mL
[43]
  MFC: 62.5 µg/mL
[44]
  MFC: 62.5 µg/mL
[45]
  MIC: 15.6 µg/mL

From ChEMBL document CHEMBL3784971, “Synthesis, characterization, antimicrobial and biofilm inhibitory studies of new esterquats” (Bioorg Med Chem Lett, 2016)
